Measurements from different studies.
Lines come from different studies, so protocols differ.
Target: 3-phosphoinositide-dependent protein kinase 1 (PDPK1, Homo sapiens, UniProt O15530)
Residues used in one study (O15530 1-556): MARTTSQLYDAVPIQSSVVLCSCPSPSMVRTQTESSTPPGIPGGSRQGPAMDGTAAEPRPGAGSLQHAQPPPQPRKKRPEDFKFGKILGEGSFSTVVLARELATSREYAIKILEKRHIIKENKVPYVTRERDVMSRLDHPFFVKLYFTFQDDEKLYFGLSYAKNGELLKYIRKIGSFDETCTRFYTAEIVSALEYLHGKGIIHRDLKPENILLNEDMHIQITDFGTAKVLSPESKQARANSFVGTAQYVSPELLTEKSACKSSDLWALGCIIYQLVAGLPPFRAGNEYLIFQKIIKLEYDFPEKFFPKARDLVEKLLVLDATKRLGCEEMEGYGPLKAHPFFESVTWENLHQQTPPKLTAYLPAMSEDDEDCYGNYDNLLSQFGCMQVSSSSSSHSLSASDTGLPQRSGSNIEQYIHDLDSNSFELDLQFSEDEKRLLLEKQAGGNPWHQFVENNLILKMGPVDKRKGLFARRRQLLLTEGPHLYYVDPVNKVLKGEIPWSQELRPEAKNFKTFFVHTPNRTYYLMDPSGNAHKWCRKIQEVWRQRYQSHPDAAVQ

The remaining binding of O=C1NC(c2ccccn2)Sc2ccccc21 (centres unmarked) is reported as 97% (cell-free assay; competition with immobilised ligand; 1 µM).
For CC(C)(C)c1nc2c(s1)c1nc(N)ncc1c1ccc(NS(=O)(=O)c3c(F)cccc3F)c(F)c12, the remaining activity was 82% (enzyme activity; inhibitor; radiometric; 1 µM).
COc1ccc(COc2ccc(Cc3cnc(N)nc3N)cc2OC)cc1 gave a remaining signal of 89.4% (cell-free assay; 0.5 µM).
CC(C)CC(=O)N1CCc2nc(-c3ccc(Br)cc3)nc(N(C)Cc3ccccc3)c2C1 has a remaining binding of 100% (cell-free assay; competition with immobilised ligand; 0.1 µM).
CCN(CC)CCNC(=O)c1c(C)[nH]c(/C=C2\C(=O)Nc3ccc(F)cc32)c1C gave a remaining signal of 81.6% (cell-free assay; 0.5 µM).
O=C(O)[C@@H]1[C@@H](Cn2nnc3ccccc3c2=O)CC[C@H]1C(=O)c1ccc(OCCC2CCOCC2)cc1 gave a remaining binding of 80% (cell-free assay; competition with immobilised ligand; 1 µM).
Nc1nc(NC2CCCCC2)sc1C(=O)c1ccccc1 gave a remaining activity of 106% (enzyme activity; inhibitor; 10 µM).
For FC(F)c1nc2ccccc2n1-c1nc(N2CCOCC2)nc(N2CCOCC2)n1, the remaining activity was 92% (enzyme activity; inhibitor; 10 µM).
Cc1ccc(C(=O)Nc2ccc(CN3CCN(C)CC3)c(C(F)(F)F)c2)cc1C#Cc1cnc2cccnn12 has a remaining activity of 94% (enzyme activity; inhibitor; 23.5 nM).
For O=C(N[C@H]1CCCCC/C=C\C2C[C@@]2(C(=O)O)NC(=O)[C@@H]2C[C@@H](Oc3ccncc3)CN2C1=O)OC1CCCC1 (some centres unmarked), the remaining binding was 92% (binding; competition with immobilised ligand; 1 µM).
N#CCCc1ccc2c(c1)-c1[nH]c3ccc([N+](=O)[O-])cc3c1CC(=O)N2 gave a remaining signal of 79.8% (cell-free assay; 0.5 µM).
For CNC(=O)c1cc(Oc2ccc(NC(=O)Nc3ccc(Cl)c(C(F)(F)F)c3)cc2)ccn1, the remaining binding was 100% (cell-free assay; competition with immobilised ligand; 0.1 µM).
For COc1cc(Cl)c(C(=O)N[C@@H](CN[C@H]2CC[C@@H](N)CC2)Cc2ccc(C#N)cc2)cc1-c1ccc(CN[C@H](C)c2ccc(C)cc2)o1, the remaining activity was 73% (enzyme activity; inhibitor; 1 µM).
The remaining activity of O=C(Nc1cnn(-c2csc(C(=O)NC3COC3)c2)c1)Nc1c(F)cccc1Cl is reported as 99.6% (enzyme activity; inhibitor; 5 µM).
For Cc1c(NC(=O)c2cc(C(N)=O)nc3cc(F)ccc23)c(C(F)(F)F)nn1Cc1ccc(C(C)(C)C)cc1, the remaining binding was 94% (cell-free assay; competition with immobilised ligand; 1 µM).
COc1cc(Nc2cnc(C#N)c(O[C@H](C)CN(C)C)n2)ncc1-c1cnn(C)c1 has a remaining activity of 76% (enzyme activity; inhibitor; radiometric; 1 µM).
The activity vs control of COc1cc(/C=C/C(=O)CC(=O)/C=C/c2ccc(O)c(OC)c2)ccc1O is reported as 90% (enzyme activity; inhibitor; 1 µM).
